These results are taken from ChEMBL document CHEMBL4382268, “Glycyrrhetinic acid derivatives containing aminophosphonate ester species as multidrug resistance reversers that block the NF-κB pathway and cell proliferation” (Bioorg Med Chem Lett, 2018).

The subject of test [1] is A549. As to the kind of experiment: Antimigratory activity against human A549 cells after 24 hrs by crystal violet staining based fluorescence microscopic analysis. Format: functional, cell-based. The essentials: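 Transwell migration of A549 cells incubated at 5, 10 and 20 µM for 24 h. Performed three times, representative images shown.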
Test [2] deals with SK-OV-3. As to the kind of experiment: Growth inhibition of cisplatin sensitive human SKOV3 cells after 48 hrs by MTT assay. The note with it: SK-OV-3, 48 h. Format: functional, cell-based. The essentials:
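MTT growth inhibition in the paired ovarian lines, cisplatin-sensitive SK-OV-3 and cisplatin-resistant SK-OV-3/CDDP. IC50 given as mean ± S.D. of three separate experiments, each in triplicate.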

Test [3] concerns A549. Description: Reduction in IkappaBalpha level in human A549 cells up to 20 uM after 24 hrs by Western blot analysis. Format: functional, cell-based. An outline of the steps:
(§1)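 A549 cells exposed to 5, 10 and 20 µM for 24 h. Western blots probed for NF-κB, p-IκBα, IκBα and p-IKKα/β, with GAPDH as internal control. Three experiments, representative blot shown.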
Background: A western blot detects proteins with antibodies after separation by electrophoresis.

Test [4] concerns the target T1, Inhibitor of NF-kappa-B kinase alpha/beta (Homo sapiens) (UniProt O14920+O15111). Description: Inhibition of IKKalpha/beta-mediated IkappaBalpha phosphorylation in human A549 cells after 24 hrs by Western blot analysis. Format: cell-based. An outline of the steps: as §1
For test [5], the system named is A549. Description: Induction of apoptosis in human A549 cells assessed as late apoptotic cells at 10 uM after 24 hrs by annexin V-FITC/propidium iodide staining-based flow cytometry analysis (reference value: 2.20%). The test is classed as functional. An outline of the steps:
(§2)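 A549 cells treated at 5, 10 and 20 µM for 24 h, then harvested and stained with Annexin V-FITC and PI. Flow cytometry quadrants: Q1 necrotic, Q2 late apoptotic/necrotic, Q3 early apoptotic, Q4 living. Performed three times.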
On the technique in general: In flow cytometry, cells or beads pass a laser one at a time.

The subject of test [6] is A549. Description: Induction of apoptosis in human A549 cells assessed as early apoptotic cells at 10 uM after 24 hrs by annexin V-FITC/propidium iodide staining-based flow cytometry analysis (reference value: 1.28%). The test is classed as functional. The essentials: as §2
For test [7], the system named is A549. As to the kind of experiment: Induction of apoptosis in human A549 cells assessed as late apoptotic cells at 20 uM after 24 hrs by annexin V-FITC/propidium iodide staining-based flow cytometry analysis (reference value: 2.20%). The test is classed as functional. The essentials:
as §2

For test [8], the system named is A549. Description: Induction of apoptosis in human A549 cells assessed as viable cells at 10 uM after 24 hrs by annexin V-FITC/propidium iodide staining-based flow cytometry analysis (reference value: 96.0%). Format: functional. The note with it: A549, 24 h, read-out: Activity. An outline of the steps:
as §2

The nature of test [9]: Inhibition of TNF-alpha induced NF-kappaB activation in human A549 cells after 7 hrs by Bright-Glo luciferase reporter gene assay. Format: cell-based. The settings on record: Homo sapiens, A549, 7 h; read-out: IC50. An outline of the steps:
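A549 cells transiently cotransfected with an NF-κB-Luc reporter and stimulated with TNF-α. Luciferase read-out of inhibition gives IC50, the mean of at least three independent experiments each with triplicates.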
On the technique in general: A reporter such as luciferase makes a cellular process visible.

The test system of test [10] is A549. As to the kind of experiment: Cell cycle arrest in human A549 cells assessed as accumulation at G1 phase at 20 uM after 24 hrs by propidium iodide staining based flow cytometry (reference value: 47.0%). Format: functional.
The target of test [11] is T1, Inhibitor of NF-kappa-B kinase alpha/beta (Homo sapiens). As to the kind of experiment: Inhibition of IKKalpha/beta phosphorylation in human A549 cells up to 20 uM after 24 hrs by Western blot analysis. The test is classed as cell-based. An outline of the steps:
as §1

Calls of active or inactive are those of the source. The rule behind the calls is not given here.

For orientation: IC50 means the midpoint of a concentration-inhibition curve. `CCOP(=O)(OCC)C(Nc1ccc(CC(=O)NCCCCNC(=O)[C@@]2(C)CC[C@]3(C)CC[C@]4(C)C(=CC(=O)[C@@H]5[C@@]6(C)CC[C@H](OC(C)=O)C(C)(C)[C@@H]6CC[C@]54C)[C@@H]3C2)cc1)c1ccc(F)cc1` (stereo partly specified): the Activity entry in [1] is “Dose-dependent effect”; in test [5], 22.6%; in [6], 19.1%; in test [7] it was 39.7%; in test [10], 43.02%. Also, the IC50 in [2] was 9.75 µM; in [9], 970 nM. Further, the result in test [3] was Active. The inhibition entry in test [4] was “Dose-dependent effect”. Also, in test [8], the viability at 10 µM was 57.9%. Moreover, the inhibition result in test [11] was “Active”.
